Measured values from ChEMBL document CHEMBL4402601, “Discovery of a Silicon-Containing Pan-Genotype Hepatitis C Virus NS5A Inhibitor” (J Med Chem, 2020).

What was measured:
Hepatitis C virus [1] = assay: Antiviral activity against Hepatitis C virus subtype 1b Con1 subgenomic replicon expressing NS5A infected in human HuH7 cells assessed as reduction in viral replication incubated for 3 days by luciferase reporter gene assay; type: functional, organism-based, Hepacivirus hominis; conditions: subtype 1b Con1, Huh-7, 72 h
How it was run: (§1)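 HCV replicon cell assay; inhibition of replication read as decrease in luciferase signal. Percent inhibition computed at each compound concentration; EC50 (pM) from nonlinear regression fit to a 4-parameter logistic equation. Values are means of triplicate wells, with each experiment run at least twice.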

Hepatitis C virus [2] = assay: Antiviral activity against Hepatitis C virus subtype 6a subgenomic replicon expressing NS5A infected in human HuH7 cells assessed as reduction in viral replication incubated for 3 days by luciferase reporter gene assay; type: functional, organism-based, Hepacivirus hominis; conditions: Huh-7, 72 h; how it was run: as §1
Hepatitis C virus [3] = assay: Antiviral activity against Hepatitis C virus subtype 2a subgenomic replicon expressing NS5A infected in human HuH7 cells assessed as reduction in viral replication incubated for 3 days by luciferase reporter gene assay; type: functional, organism-based, Hepacivirus hominis; conditions: Huh-7, 72 h
Hepatitis C virus [4] = assay: Antiviral activity against Hepatitis C virus subtype 1a H77 subgenomic replicon expressing NS5A Q30K mutant infected in human HuH7 cells assessed as reduction in viral replication incubated for 3 days by luciferase reporter gene assay; type: functional, organism-based, Hepacivirus hominis; conditions: subtype 1a H77, Huh-7, 72 h
How it was run: (§2)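 NS5A resistance-associated variants introduced into GT1a-H77 or GT1b-Con1 replicons. In transient assays, each variant replicon was electroporated into a Huh-7-derived cell line. Inhibition measured as drop in luciferase signal. Percent inhibition computed per concentration; EC50 from 4-parameter logistic nonlinear fit. Fold resistance is variant EC50 relative to the matching reference replicon.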

Hepatitis C virus [5] = assay: Antiviral activity against Hepatitis C virus subtype 1a H77 subgenomic replicon expressing NS5A Y93H mutant infected in human HuH7 cells assessed as reduction in viral replication incubated for 3 days by luciferase reporter gene assay; type: functional, organism-based, Hepacivirus hominis; conditions: subtype 1a H77, Huh-7, 72 h; how it was run: as §2
Hepatitis C virus [6] = assay: Antiviral activity against Hepatitis C virus subtype 1a H77 subgenomic replicon expressing NS5A Y93C mutant infected in human HuH7 cells assessed as reduction in viral replication incubated for 3 days by luciferase reporter gene assay; type: functional, organism-based, Hepacivirus hominis; conditions: subtype 1a H77, Huh-7, 72 h; how it was run: as §2
Hepatitis C virus [7] = assay: Antiviral activity against Hepatitis C virus subtype 1a H77 subgenomic replicon expressing NS5A Y93N mutant infected in human HuH7 cells assessed as reduction in viral replication incubated for 3 days by luciferase reporter gene assay; type: functional, organism-based, Hepacivirus hominis; conditions: subtype 1a H77, Huh-7, 72 h; how it was run: as §2
Hepatitis C virus [8] = assay: Antiviral activity against Hepatitis C virus subtype 1b Con1 replicon expressing NS5A L31W mutant infected in human HuH7 cells assessed as reduction in viral replication incubated for 3 days by luciferase reporter gene assay; type: functional, organism-based, Hepacivirus hominis; conditions: subtype 1b Con1, Huh-7, 72 h; how it was run: as §2
Hepatitis C virus [9] = assay: Antiviral activity against Hepatitis C virus subtype 1b Con1 replicon expressing NS5A L31V mutant infected in human HuH7 cells assessed as reduction in viral replication incubated for 3 days by luciferase reporter gene assay; type: functional, organism-based, Hepacivirus hominis; conditions: subtype 1b Con1, Huh-7, 72 h; how it was run: as §2
Hepatitis C virus [10] = assay: Antiviral activity against Hepatitis C virus subtype 1b Con1 replicon expressing NS5A P32L mutant infected in human HuH7 cells assessed as reduction in viral replication incubated for 3 days by luciferase reporter gene assay; type: functional, organism-based, Hepacivirus hominis; conditions: subtype 1b Con1, Huh-7, 72 h; how it was run: as §2
Hepatitis C virus [11] = assay: Resistance index, ratio of EC50 for Hepatitis C virus subtype 1a H77 subgenomic replicon expressing NS5A L31V mutant infected in human HuH7 cells to EC50 for Hepatitis C virus subtype 1a H77 subgenomic replicon expressing NS5A infected in human HuH7 cells; type: functional, Hepacivirus hominis
Hepatitis C virus [12] = assay: Resistance index, ratio of EC50 for Hepatitis C virus subtype 1a H77 subgenomic replicon expressing NS5A Y93H mutant infected in human HuH7 cells to EC50 for Hepatitis C virus subtype 1a H77 subgenomic replicon expressing NS5A infected in human HuH7 cells; type: functional, Hepacivirus hominis
Hepatitis C virus [13] = assay: Resistance index, ratio of EC50 for Hepatitis C virus subtype 1a H77 subgenomic replicon expressing NS5A Y93N mutant infected in human HuH7 cells to EC50 for Hepatitis C virus subtype 1a H77 subgenomic replicon expressing NS5A infected in human HuH7 cells; type: functional, Hepacivirus hominis
Hepatitis C virus [14] = assay: Resistance index, ratio of EC50 for Hepatitis C virus subtype 1b Con1 subgenomic replicon expressing NS5A Y93H mutant infected in human HuH7 cells to EC50 for Hepatitis C virus subtype 1b Con1 subgenomic replicon expressing NS5A infected in human HuH7 cells; type: functional, Hepacivirus hominis
[15] = AUClast in mouse at 2 mg/kg, iv by UPLC-MS/MS analysis; type: ADME, organism-based; conditions: in vivo
How it was run: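 Overnight-fasted mice dosed iv once at 2 mg/kg. Vehicle was 2:2:96 (v/v) alcohol : Tween 80 : glucose injection diluted 2.5 times with 10% glucose injection. Plasma concentration measured by UPLC-MS/MS.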

[16] = Tmax in dog at 5 mg/kg, po by UPLC-MS/MS analysis; type: ADME, organism-based, Canis lupus familiaris; conditions: in vivo
[17] = Cmax in dog at 5 mg/kg, po by UPLC-MS/MS analysis; type: ADME, organism-based, Canis lupus familiaris; design: dose 5 mg/kg, route oral; conditions: in vivo
[18] = AUC (0 to infinity) in dog at 5 mg/kg, po by UPLC-MS/MS analysis; type: ADME, organism-based, Canis lupus familiaris; design: dose 5 mg/kg, route oral, time infinity; conditions: in vivo
[19] = MRT in dog at 5 mg/kg, po by UPLC-MS/MS analysis; type: ADME, organism-based, Canis lupus familiaris; conditions: in vivo
[20] = Drug distribution in mouse plasma at 10 mg/kg, po incubated for 24 hrs by UPLC-MS/MS analysis; type: ADME, organism-based
How it was run: (§3)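 Oral dosing in mice and rats; compound measured in plasma and liver by UPLC-MS/MS at each time point, n = 3 (mean ± SD). LPR is mean liver concentration divided by mean plasma concentration.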

[21] = Drug distribution in rat plasma at 10 mg/kg, po incubated for 0.5 hrs by UPLC-MS/MS analysis; type: ADME, organism-based; how it was run: as §3
[22] = Drug distribution in rat plasma at 10 mg/kg, po incubated for 8 hrs by UPLC-MS/MS analysis; type: ADME, organism-based; how it was run: as §3
[23] = Drug distribution in mouse liver at 10 mg/kg, po incubated for 0.5 hrs by UPLC-MS/MS analysis; type: ADME, organism-based; conditions: read-out: Drug uptake; how it was run: as §3
[24] = Drug distribution in rat liver at 10 mg/kg, po incubated for 0.5 hrs by UPLC-MS/MS analysis; type: ADME, organism-based; conditions: read-out: Drug uptake; how it was run: as §3
[25] = Ratio of drug distribution in mouse liver to drug distribution in mouse plasma measured after 0.5 hrs by UPLC-MS/MS analysis; type: ADME, cell-free; how it was run: as §3
[26] = Ratio of drug distribution in mouse liver to drug distribution in mouse plasma measured after 3 hrs by UPLC-MS/MS analysis; type: ADME, cell-free; how it was run: as §3
[27] = Ratio of drug distribution in rat liver to drug distribution in rat plasma measured after 0.5 hrs by UPLC-MS/MS analysis; type: ADME, cell-free; how it was run: as §3
[28] = Ratio of drug distribution in rat liver to drug distribution in rat plasma measured after 3 hrs by UPLC-MS/MS analysis; type: ADME, cell-free; how it was run: as §3
[29] = Toxicity in mouse assessed as reduction in body weight at 300 mg/kg, po administered for 14 days and measured on day 14; type: organism-based; conditions: in vivo, 336 h
How it was run: (§4)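 Mice randomised after acclimation into two groups of 5 males and 5 females. Compound at 300 mg/kg or vehicle alone given once daily by oral gavage for 14 days. Clinical signs observed daily. Body weight and food intake recorded on day 1, then twice weekly. Animals killed after the 14th dose.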

[30] = Toxicity in mouse assessed as abnormality on organs at 300 mg/kg, po administered for 14 days and measured on day 14; type: organism-based; conditions: in vivo, 336 h; how it was run: as §4
Hepatitis C virus [31] = assay: Antiviral activity against Hepatitis C virus subtype 5a subgenomic replicon expressing NS5A infected in human HuH7 cells assessed as reduction in viral replication incubated for 3 days by luciferase reporter gene assay; type: functional, organism-based, Hepacivirus hominis; conditions: Huh-7, 72 h

COC(=O)N[C@H](C(=O)N1CCC[C@H]1C(=O)Nc1ccc([C@@H]2CC[C@@H](c3ccc(NC(=O)[C@@H]4CCCN4C(=O)[C@@H](NC(=O)OC)[C@@H](C)OC)cc3)N2c2cc(F)c(N3CC[Si](C)(C)CC3)c(F)c2)cc1)[C@@H](C)OC
EC50 (Hepatitis C virus [1]): 1.7 pM | EC50 (Hepatitis C virus [2]): 17 pM | EC50 (Hepatitis C virus [3]): 0.38 pM | EC50 (Hepatitis C virus [4]): 37.5 pM | EC50 (Hepatitis C virus [5]): > 1000 pM | EC50 (Hepatitis C virus [6]): > 250 pM | EC50 (Hepatitis C virus [7]): > 250 pM | EC50 (Hepatitis C virus [8]): 19.1 pM | EC50 (Hepatitis C virus [9]): 3.81 pM | EC50 (Hepatitis C virus [10]): 1.64 pM | Ratio EC50 (Hepatitis C virus [11]): 23 | Ratio EC50 (Hepatitis C virus [12]): >833 | Ratio EC50 (Hepatitis C virus [13]): >203 | Ratio EC50 (Hepatitis C virus [14]): 12.2 | AUClast [15]: 17863 ng/hr.ml | Tmax [16]: 5.3 h | Cmax [17]: 395 ng/mL | AUC [18]: 10100 ng·h/mL | MRT [19]: 17.5 h | concentration at 24 h [20]: 58.6 ng/mL | concentration at 0.5 h [21]: 40.9 ng/mL | concentration at 8 h [22]: 16.4 ng/mL | concentration at 0.5 h [23]: 436 ng/g | concentration at 0.5 h [24]: 359 ng/g | Kp at 0.5 h [25]: 8.8 | Kp at 3 h [26]: 24.6 | Kp at 0.5 h [27]: 2.7 | Kp at 3 h [28]: 5.2 | Activity [29]: Non-Toxic | Activity [30]: Non-Toxic | EC50 (Hepatitis C virus [31]): 1.6 pM
